Experimental data: ChEMBL document CHEMBL2093137, “WHO-TDR NTD Screening”
Converted amounts (≈) assume the structure as drawn.

Columns and labels:
Plasmodium falciparum K1 = assay: WHO-TDR: Malaria; assay type: functional, organism-based, Homo sapiens; details: Erythrocyte
Procedure, shortened: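 Values are IC50 figures for antiplasmodial potency. They come from a whole-organism screen of 10,000 diverse Life Chemicals compounds against Plasmodium falciparum K1 growing inside human red blood cells, run by previously published standard procedures.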

Leishmania infantum = assay: WHO-TDR: Leishmaniasis; assay type: functional, organism-based, Mus musculus; details: Macrophage
Procedure, shortened: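 Values are IC50 figures for antiparasitic potency. They come from a whole-organism screen of a 10,000-compound diverse Life Chemicals library against Leishmania infantum MHOM/MA(BE)/67 amastigotes inside murine peritoneal macrophage host cells.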

Trypanosoma cruzi = assay: WHO-TDR: Chagas disease; assay type: functional, organism-based, Homo sapiens; details: MRC5
Procedure, shortened: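 Whole-organism screen of a 10,000-compound diverse library from Life Chemicals, filtered for drug-likeness and reactive groups, against intracellular amastigotes of Trypanosoma cruzi Tulahuen CL2 beta-galactosidase strain grown in MRC-5SV2 human lung fibroblast host cells. The assay followed previously published standard procedures, with a reference drug as positive control. Antiparasitic potency is reported as IC50.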

Schistosoma mansoni = assay: WHO-TDR: Schistosomiasis; assay type: functional; design: concentration or dose not given beside the values
Procedure, shortened: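 Values are reported as percent inhibition and IC50. They come from a whole-organism screen of a 10,000-compound diverse Life Chemicals library against larval and/or adult worms of Schistosoma mansoni, Puerto Rican strain. The library had been filtered for drug-likeness and reactive groups.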

Onchocerca lienalis = assay: WHO-TDR: Onchocerciasis; assay type: functional; design: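 at 12.5 µM on microfilariae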
Procedure, shortened: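 Values are reported as percent inhibition and as IC50. They come from a whole-organism screen of a 10,000-compound diverse Life Chemicals library against microfilariae of Onchocerca ochengi or Onchocerca lienalis. The screen followed previously published standard procedures, with reference drugs as positive controls.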

[1] = test system: Trypanosoma brucei brucei; assay: WHO-TDR: Human African Trypanosomiasis (HAT); assay type: functional, organism-based; details: Squib-427
Procedure, shortened: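 Values are IC50 figures for antiparasitic potency. They come from a whole-organism screen of 10,000 diverse Life Chemicals compounds against bloodstream-form Trypanosoma brucei (Squib 427 strain).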

[2] = WHO-TDR: Cytotoxicity; assay type: toxicity, cell-based; details: human, MRC5 cells

Row | SMILES | IC50 (Plasmodium falciparum K1) | IC50 (Leishmania infantum) | IC50 (Trypanosoma cruzi) | % Inhibition (Schistosoma mansoni) | % Inhibition (Onchocerca lienalis) | IC50 [1] | IC50 [2]
1 | CCOC(=O)c1c(NC(=O)C2COc3ccccc3O2)sc2c1CC(C)(C)NC2(C)C (configuration not stated) | 4.01 µg/mL (≈ 9.02 µM) | 4.22 µg/mL (≈ 9.49 µM) | 4.1 µg/mL (≈ 9.22 µM) | 91.7% | 0% | 0.396 µg/mL (≈ 0.891 µM) | 5.73 µg/mL (≈ 12.9 µM)
2 | COc1ccc(S(=O)(=O)NCC(c2cccnc2)N2CCN(Cc3ccccc3)CC2)cc1C (configuration not stated) | 1.81 µg/mL (≈ 3.78 µM) | 7.47 µg/mL (≈ 15.5 µM) | 0.835 µg/mL (≈ 1.74 µM) | 0% | 0% | 5.04 µg/mL (≈ 10.5 µM) | > 14.4 µg/mL
3 | CCOC(=O)N1CCc2c(sc(NC(=O)C3COc4ccccc4O3)c2C(N)=O)C1 (configuration not stated) | > 12.9 µg/mL | > 12.9 µg/mL | > 12.9 µg/mL | 66% | 13.3% | > 12.9 µg/mL | > 12.9 µg/mL
4 | COc1ccccc1N1CCN(C(CNS(=O)(=O)c2cccs2)c2cccnc2)CC1 (configuration not stated) | 6.66 µg/mL (≈ 14.5 µM) | > 13.8 µg/mL | 0.559 µg/mL (≈ 1.22 µM) | 0% | 66.7% | > 13.8 µg/mL | > 13.8 µg/mL
5 | O=S(=O)(NCC(c1cccnc1)N1CCN(Cc2ccccc2)CC1)c1ccc(Cl)cc1 (configuration not stated) | 2.18 µg/mL (≈ 4.63 µM) | > 14.1 µg/mL | 0.633 µg/mL (≈ 1.34 µM) | 0% | 0% | > 14.1 µg/mL | > 14.1 µg/mL
6 | COC(=O)c1c(NC(=O)c2nc3ccccc3s2)sc2c1CC(C)(C)NC2(C)C | > 12.9 µg/mL | > 12.9 µg/mL | > 12.9 µg/mL | 0% | -1% | 0.216 µg/mL (≈ 0.503 µM) | > 12.9 µg/mL
7 | O=C(NCCc1csc(-c2ccccc2)n1)C1CCCC1 | > 9.01 µg/mL | > 9.01 µg/mL | 0.345 µg/mL (≈ 1.15 µM) | 0% | 0% | 0.152 µg/mL (≈ 0.506 µM) | > 9.01 µg/mL
8 | COc1ccccc1N1CCN(C(CNS(=O)(=O)c2c(C)cc(C)cc2C)c2cccnc2)CC1 (configuration not stated) | 0.78 µg/mL (≈ 1.58 µM) | > 14.8 µg/mL | 0.929 µg/mL (≈ 1.88 µM) | 0% | 86.7% | 4.8 µg/mL (≈ 9.71 µM) | > 14.8 µg/mL
9 | O=S(=O)(NCC(c1cccnc1)N1CCN(c2ccccc2F)CC1)c1cc(F)ccc1F (configuration not stated) | 4.27 µg/mL (≈ 8.96 µM) | > 14.3 µg/mL | 0.265 µg/mL (≈ 0.556 µM) | 0% | 0% | 4.74 µg/mL (≈ 9.95 µM) | > 14.3 µg/mL
10 | O=C(Cc1ccc(Cl)cc1)Nc1cccc(-c2nc3cccnc3s2)c1 | > 11.4 µg/mL | 0.369 µg/mL (≈ 0.971 µM) | > 11.4 µg/mL | 58.3% | 66.7% | > 11.4 µg/mL | > 11.4 µg/mL
11 | NC(=O)c1ccc(NC(=O)c2c[nH]c(=O)n(-c3ccc(F)cc3)c2=O)cc1 | > 11 µg/mL | 0.358 µg/mL (≈ 0.971 µM) | > 11 µg/mL | 0% | 0% | > 11 µg/mL | > 11 µg/mL
12 | O=C(Nc1nc(-c2ccccn2)cs1)c1cc(Cl)sc1Cl | > 10.7 µg/mL | > 10.7 µg/mL | 0.069 µg/mL (≈ 0.194 µM) |  | 80% | 0.182 µg/mL (≈ 0.511 µM) | 3.89 µg/mL (≈ 10.9 µM)
13 | O=C(O)CCCCCN1C(=O)/C(=C\c2ccccc2O)SC1=S | > 10.5 µg/mL | > 10.5 µg/mL | 0.653 µg/mL (≈ 1.86 µM) | 0% | 6.7% | 4.06 µg/mL (≈ 11.5 µM) | > 10.5 µg/mL
14 | CCOC(=O)N1CCc2c(sc(NC(=O)c3ccco3)c2-c2nc3ccccc3s2)C1 | 1.36 µg/mL (≈ 3 µM) | 0.43 µg/mL (≈ 0.948 µM) | 0.455 µg/mL (≈ 1 µM) | 58.7% | 73.3% | 0.377 µg/mL (≈ 0.831 µM) | 4.51 µg/mL (≈ 9.95 µM)
